Test results as given in ChEMBL document CHEMBL1781898, “Orally active achiral N-hydroxyformamide inhibitors of ADAM-TS4 (aggrecanase-1) and ADAM-TS5 (aggrecanase-2) for the treatment of osteoarthritis” (Bioorg Med Chem Lett, 2011).

How the values were obtained:
[1] = Thermodynamic solubility of the compound in phosphate buffer at pH 7.4 after 24 hrs; format: physicochemical; conditions: read-out: Therm_solubility
[2] = Clearance in dog at 1 mg/kg, iv and 1 mg/kg, po; format: ADME, organism-based, Canis lupus familiaris; conditions: in vivo
[3] = biological target: T1, A disintegrin and metalloproteinase with thrombospondin motifs 5 (Homo sapiens, UniProt Q9UNA0); test: Inhibition of ADAMTS-5 assessed as substrate cleavage after 16 hrs by fluorescence assay
T1 sequence (Q9UNA0 whole entry): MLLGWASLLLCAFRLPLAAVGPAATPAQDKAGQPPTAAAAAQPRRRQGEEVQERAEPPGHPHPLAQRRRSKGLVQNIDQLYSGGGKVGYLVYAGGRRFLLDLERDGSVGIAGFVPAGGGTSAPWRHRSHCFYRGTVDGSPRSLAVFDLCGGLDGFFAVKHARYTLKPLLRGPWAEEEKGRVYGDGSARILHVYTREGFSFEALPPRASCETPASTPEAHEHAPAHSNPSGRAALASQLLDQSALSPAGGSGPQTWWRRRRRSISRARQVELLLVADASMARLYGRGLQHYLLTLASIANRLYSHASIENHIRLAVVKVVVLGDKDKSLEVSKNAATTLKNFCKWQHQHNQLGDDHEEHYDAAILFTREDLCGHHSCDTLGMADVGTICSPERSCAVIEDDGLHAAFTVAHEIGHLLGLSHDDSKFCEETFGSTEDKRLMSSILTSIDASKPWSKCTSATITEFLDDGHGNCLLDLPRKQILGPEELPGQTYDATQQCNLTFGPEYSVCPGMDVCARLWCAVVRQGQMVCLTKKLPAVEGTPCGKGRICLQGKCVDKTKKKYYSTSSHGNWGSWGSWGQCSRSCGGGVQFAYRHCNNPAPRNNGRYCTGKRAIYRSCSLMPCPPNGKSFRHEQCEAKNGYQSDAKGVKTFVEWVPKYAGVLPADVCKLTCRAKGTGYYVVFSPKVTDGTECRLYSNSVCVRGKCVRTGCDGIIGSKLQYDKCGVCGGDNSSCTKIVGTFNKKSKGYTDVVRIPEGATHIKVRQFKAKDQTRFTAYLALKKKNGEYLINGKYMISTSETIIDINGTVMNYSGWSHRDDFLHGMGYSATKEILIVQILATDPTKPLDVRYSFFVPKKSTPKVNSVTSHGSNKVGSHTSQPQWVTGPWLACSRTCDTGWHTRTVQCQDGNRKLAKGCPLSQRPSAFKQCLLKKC
Summary of the method: (§1)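 Enzyme inhibition IC50s derived from at least six measurements, standard errors normally <5% within an assay; a standard compound run to keep assay-to-assay variability within twofold.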

[4] = Lipophilicity, log D of the compound; format: physicochemical; conditions: octanol/water
[5] = biological target: T2, A disintegrin and metalloproteinase with thrombospondin motifs 4 (Homo sapiens, UniProt O75173); test: Inhibition of ADAMTS-4 assessed as substrate cleavage after 16 hrs by fluorescence assay; summary of the method: as §1
T2 sequence (O75173 whole entry): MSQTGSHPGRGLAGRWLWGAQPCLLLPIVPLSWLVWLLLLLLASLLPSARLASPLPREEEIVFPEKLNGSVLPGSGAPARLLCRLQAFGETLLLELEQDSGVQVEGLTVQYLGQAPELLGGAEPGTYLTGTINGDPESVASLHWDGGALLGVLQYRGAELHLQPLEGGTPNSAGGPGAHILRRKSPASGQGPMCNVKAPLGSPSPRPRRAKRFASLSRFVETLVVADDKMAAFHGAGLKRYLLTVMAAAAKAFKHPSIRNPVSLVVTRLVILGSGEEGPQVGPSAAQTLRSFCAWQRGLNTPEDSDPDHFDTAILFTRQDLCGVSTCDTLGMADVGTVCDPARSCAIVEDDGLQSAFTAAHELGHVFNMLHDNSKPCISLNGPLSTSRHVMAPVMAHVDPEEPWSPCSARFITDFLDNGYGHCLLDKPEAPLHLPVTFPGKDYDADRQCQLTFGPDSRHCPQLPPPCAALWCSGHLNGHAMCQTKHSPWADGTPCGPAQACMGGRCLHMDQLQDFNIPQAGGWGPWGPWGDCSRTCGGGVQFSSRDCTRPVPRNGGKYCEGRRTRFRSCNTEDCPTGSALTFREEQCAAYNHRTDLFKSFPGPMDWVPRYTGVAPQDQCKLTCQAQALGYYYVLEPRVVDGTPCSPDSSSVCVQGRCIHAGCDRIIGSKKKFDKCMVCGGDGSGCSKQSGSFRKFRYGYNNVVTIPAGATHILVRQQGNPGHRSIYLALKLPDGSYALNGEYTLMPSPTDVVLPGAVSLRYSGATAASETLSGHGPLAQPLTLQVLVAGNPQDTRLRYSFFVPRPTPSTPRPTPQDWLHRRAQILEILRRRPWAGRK

[6] = Inhibition of aggrecanase activity in human late stage diseased osteoarthritis cartilage explant assessed as inhibition of aggrecan degradation measuring ARGSVIL neo-peptide release
[7] = biological target: Matrix metalloproteinase-9 (Homo sapiens, UniProt P14780); test: Inhibition of recombinant human MMP-9 assessed as substrate cleavage after 20 hrs by fluorescence assay; summary of the method: as §1
[8] = Volume of distribution at steady state in rat at 2 mg/kg, iv; format: ADME, organism-based; parameters: dose 2 mg/kg, route intravenous; conditions: in vivo, read-out: Vdss
Summary of the method: (§2)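 Rat iv PK: 2 mg/kg iv, n = 2 animals; clearance, half-life and Vdss determined.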

[9] = Free drug level in dog; format: ADME, organism-based, Canis lupus familiaris; conditions: in vivo
[10] = Clearance in rat at 2 mg/kg, iv; format: ADME, organism-based; parameters: dose 2 mg/kg, route intravenous; conditions: in vivo; summary of the method: as §2
Cytochrome P450 2D6 = Cytochrome P450 2D6 (Homo sapiens, UniProt P10635); test: Inhibition of CYP2D6; format: ADME
Summary of the method: (§3)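 Inhibition of cytochrome P450 isoforms 1A2, 2C9, 2C19, 2D6 and 3A4, reported as pIC50.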

[11] = Absolute bioavailability in dog; format: ADME, organism-based, Canis lupus familiaris; conditions: in vivo
[12] = Absolute bioavailability in mouse; format: ADME, organism-based; conditions: in vivo
Cytochrome P450 3A4 = Cytochrome P450 3A4 (Homo sapiens, UniProt P08684); test: Inhibition of CYP3A4; format: ADME; summary of the method: as §3
Cytochrome P450 3A4, sequence (P08684 whole entry): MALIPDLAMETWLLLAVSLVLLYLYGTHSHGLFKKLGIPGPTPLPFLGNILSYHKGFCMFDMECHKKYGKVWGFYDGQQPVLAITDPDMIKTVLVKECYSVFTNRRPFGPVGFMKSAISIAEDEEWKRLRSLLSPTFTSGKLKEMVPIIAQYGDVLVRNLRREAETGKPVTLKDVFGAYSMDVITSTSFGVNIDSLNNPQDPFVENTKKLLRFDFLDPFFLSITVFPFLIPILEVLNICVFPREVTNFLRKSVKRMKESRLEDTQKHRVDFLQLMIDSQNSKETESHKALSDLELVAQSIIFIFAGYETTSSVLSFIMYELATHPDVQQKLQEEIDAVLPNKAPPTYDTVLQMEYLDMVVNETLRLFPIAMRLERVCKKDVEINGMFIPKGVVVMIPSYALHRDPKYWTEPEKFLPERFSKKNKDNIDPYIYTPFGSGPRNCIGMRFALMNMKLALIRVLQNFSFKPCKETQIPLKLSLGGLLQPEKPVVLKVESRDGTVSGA

Matrix metalloproteinase-9, sequence (P14780 whole entry): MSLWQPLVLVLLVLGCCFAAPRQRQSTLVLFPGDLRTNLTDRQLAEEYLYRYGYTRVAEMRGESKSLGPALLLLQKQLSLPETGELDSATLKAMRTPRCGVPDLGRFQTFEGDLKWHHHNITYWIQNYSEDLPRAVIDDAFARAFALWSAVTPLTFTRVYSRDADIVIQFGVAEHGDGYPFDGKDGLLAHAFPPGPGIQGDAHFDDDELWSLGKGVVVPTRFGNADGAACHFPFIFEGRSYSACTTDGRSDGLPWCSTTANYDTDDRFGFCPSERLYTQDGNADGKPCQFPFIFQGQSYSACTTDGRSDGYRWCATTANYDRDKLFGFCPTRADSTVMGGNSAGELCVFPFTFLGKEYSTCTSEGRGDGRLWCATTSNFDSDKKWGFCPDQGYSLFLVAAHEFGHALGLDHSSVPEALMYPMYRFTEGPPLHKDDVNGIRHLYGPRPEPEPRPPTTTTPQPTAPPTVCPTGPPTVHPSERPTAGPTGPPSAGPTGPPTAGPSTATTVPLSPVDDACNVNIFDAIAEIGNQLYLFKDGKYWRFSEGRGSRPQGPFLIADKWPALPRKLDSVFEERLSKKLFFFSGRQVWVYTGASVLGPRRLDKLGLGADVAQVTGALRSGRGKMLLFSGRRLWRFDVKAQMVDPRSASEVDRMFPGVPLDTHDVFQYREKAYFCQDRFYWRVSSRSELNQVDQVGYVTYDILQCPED
Cytochrome P450 2D6, sequence (P10635 whole entry, canonical isoform): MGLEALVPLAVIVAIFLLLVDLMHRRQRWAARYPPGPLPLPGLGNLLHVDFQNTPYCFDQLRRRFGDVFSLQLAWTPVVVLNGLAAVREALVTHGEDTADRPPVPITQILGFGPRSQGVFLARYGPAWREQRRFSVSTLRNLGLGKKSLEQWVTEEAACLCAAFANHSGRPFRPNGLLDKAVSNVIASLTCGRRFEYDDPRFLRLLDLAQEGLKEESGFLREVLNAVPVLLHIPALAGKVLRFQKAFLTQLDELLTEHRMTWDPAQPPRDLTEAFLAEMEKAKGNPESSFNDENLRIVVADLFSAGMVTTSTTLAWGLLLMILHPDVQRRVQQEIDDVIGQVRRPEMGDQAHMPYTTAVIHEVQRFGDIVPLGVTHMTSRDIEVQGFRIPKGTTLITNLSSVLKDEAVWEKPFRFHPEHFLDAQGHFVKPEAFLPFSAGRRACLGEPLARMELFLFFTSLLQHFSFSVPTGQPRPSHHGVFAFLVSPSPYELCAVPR

Cc1noc(C)c1CCC1CCN(S(=O)(=O)CC2(N(O)C=O)CCOCC2)CC1
solubility thermodynamic at 24 h [1]: > 1000 µM | clearance [2]: 13 mL/min/kg | IC50 [3]: 860 nM | logD [4]: 0.9 | IC50 [5]: 26 nM | IC50 [6]: 150 nM | IC50 [7]: > 25000 nM | Vd [8]: 3 L/kg | fraction unbound [9]: > 0.5 | clearance [10]: 24 mL/min/kg | inhibition (INH) (Cytochrome P450 2D6): Not Active | bioavailability [11]: 52% | bioavailability [12]: 54% | inhibition (INH) (Cytochrome P450 3A4): Not Active
